# Results reported in ChEMBL document CHEMBL1145336, “1-aryl-3-(4-pyridine-2-ylpiperazin-1-yl)propan-1-one oximes as potent dopamine D4 receptor agonists for the treatment of erectile dysfunction” (J Med Chem, 2006).
# How the values were obtained:
# Type in all cases: functional, cell-based
# D(2) dopamine receptor [1] = target: T1, D(2) dopamine receptor (Homo sapiens, UniProt P14416); test: Antagonist activity at human recombinant D2 receptor expressed in HEK293 cells by FLIPR assay
# D(4) dopamine receptor = target: T2, D(4) dopamine receptor (Homo sapiens, UniProt P21917); test: Activity at human recombinant D4.4 receptor expressed in HEK293 cells by FLIPR assay
# T2 sequence (P21917 whole entry): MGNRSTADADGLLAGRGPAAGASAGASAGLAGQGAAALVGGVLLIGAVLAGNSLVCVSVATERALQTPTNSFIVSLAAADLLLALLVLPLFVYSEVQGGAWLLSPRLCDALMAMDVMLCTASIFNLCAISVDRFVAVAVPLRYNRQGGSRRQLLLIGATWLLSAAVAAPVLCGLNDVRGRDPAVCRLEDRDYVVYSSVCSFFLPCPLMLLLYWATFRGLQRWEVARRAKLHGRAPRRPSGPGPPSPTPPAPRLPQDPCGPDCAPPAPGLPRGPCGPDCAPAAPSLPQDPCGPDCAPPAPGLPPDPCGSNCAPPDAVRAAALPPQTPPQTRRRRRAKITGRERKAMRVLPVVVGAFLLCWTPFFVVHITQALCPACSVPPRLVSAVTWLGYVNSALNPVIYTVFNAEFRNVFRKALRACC
# D(2) dopamine receptor [2] = target: T1, D(2) dopamine receptor; test: Agonist activity at human recombinant D2 receptor expressed in HEK293 cells by FLIPR assay
# Outline: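 Calcium flux (FLIPR) in HEK-293 cells coexpressing recombinant human D2L with chimeric Gqo5. Efficacy is the maximal response relative to 10 µM dopamine (100%). EC50 is the concentration giving half-maximal stimulation. Values are means (SEM, n ≥ 3).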
# T1 sequence (P14416 whole entry): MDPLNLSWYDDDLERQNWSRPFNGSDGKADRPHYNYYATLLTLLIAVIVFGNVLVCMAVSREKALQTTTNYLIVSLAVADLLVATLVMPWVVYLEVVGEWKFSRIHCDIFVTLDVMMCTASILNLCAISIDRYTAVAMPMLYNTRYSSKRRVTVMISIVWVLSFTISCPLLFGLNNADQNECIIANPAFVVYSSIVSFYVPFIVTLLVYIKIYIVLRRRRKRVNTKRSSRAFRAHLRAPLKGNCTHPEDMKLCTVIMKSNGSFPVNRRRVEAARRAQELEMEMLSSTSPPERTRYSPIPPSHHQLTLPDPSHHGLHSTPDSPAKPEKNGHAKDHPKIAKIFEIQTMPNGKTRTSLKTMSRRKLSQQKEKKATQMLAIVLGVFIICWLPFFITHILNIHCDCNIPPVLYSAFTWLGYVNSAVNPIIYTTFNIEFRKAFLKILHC
Compound,IC50 (D(2) dopamine receptor [1]) [µM],EC50 (D(4) dopamine receptor) [µM],EC50 (D(2) dopamine receptor [2]) [µM]
O/N=C(\CCN1CCN(c2ncccn2)CC1)c1ccccc1,> 10,0.0392,> 10
CO/N=C(\CCN1CCN(c2ccccc2OC(C)C)CC1)c1ccc(F)cc1,> 10,0.594,> 10
CO/N=C(/CCN1CCN(c2ccccn2)CC1)c1ccc(Cl)c(Cl)c1,> 10,0.341,> 10
CO/N=C(\CCN1CCC(c2cccc[n+]2[O-])CC1)c1ccc(Cl)cc1,> 10,0.084,> 10
CO/N=C(\c1ccc(Cl)cc1)C(CN1CCN(c2ccccn2)CC1)OC (stereo not given),> 10,0.195,> 10
CCO/N=C1/c2ccccc2CCC1CN1CCN(c2ccccn2)CC1 (stereo not given),> 10,4.76,> 10
CO/N=C(\CCCN1CCN(c2ccccn2)CC1)c1ccc(F)cc1,> 10,0.0417,> 10
O/N=C(/CCCN1CCN(c2ccccn2)CC1)c1ccc(F)cc1,> 10,0.0593,> 10
Cc1cccc(/C(=N/O)C(O)CN2CCN(c3ccccn3)CC2)c1 (stereo not given),> 10,0.0049,> 10
Cc1cc(C)cc(/C(CCN2CCN(c3ccccn3)CC2)=N/O)c1,> 10,0.0458,> 10
O/N=C(/CN1CCN(c2ccccn2)CC1)c1ccc(F)cc1,> 10,> 10,> 10
N#Cc1cccnc1N1CCN(CC/C(=N\O)c2ccccc2)CC1,> 10,0.018,> 10
O/N=C(/CCN1CCN(c2ccccn2)CC1)c1cc(F)cc(F)c1,> 10,0.0175,> 10
O/N=C(\CN1CCN(c2ccccn2)CC1)c1ccc(F)cc1,> 10,0.026,> 10
O/N=C(\CCN1CCN(c2ccccn2)CC1)c1ccc(Cl)cc1,> 10,0.475,> 10
O/N=C(\CCCN1CCN(c2ccccn2)CC1)c1ccc(F)cc1,> 10,0.0095,> 10
CO/N=C(/CCN1CCC(c2cccc[n+]2[O-])CC1)c1ccc(Cl)cc1,> 10,0.0464,> 10
CO/N=C(/CCN1CCN(c2ccccn2)CC1)c1cc(C)cc(C)c1,> 10,0.0747,> 10

# Other lines, results leading:
IC50 (D(2) dopamine receptor [1]) [µM],EC50 (D(4) dopamine receptor) [µM],EC50 (D(2) dopamine receptor [2]) [µM],Compound
> 10,0.139,> 10,CCO/N=C(\CCN1CCN(c2ncccc2C#N)CC1)c1ccccc1
> 10,0.095,> 10,CO/N=C(/CCN1CCN(c2ccccn2)CC1)c1ccc(F)c(Cl)c1
> 10,0.0566,> 10,CO/N=C(/CCN1CCN(c2ccccn2)CC1)c1ccc(Cl)cc1
> 10,0.35,> 10,C=CCO/N=C(\CCN1CCN(c2ccccn2)CC1)c1ccccc1
> 10,0.164,> 10,CC(C)O/N=C(\CCN1CCN(c2ccccn2)CC1)c1ccccc1
> 10,0.113,> 10,CO/N=C(/CCN1CCN(c2ccccn2)CC1)c1cccc(Cl)c1
> 10,0.0023,> 10,Cc1cccc(/C(CCN2CCN(c3ccccn3)CC2)=N/O)c1
> 10,0.109,> 10,CCO/N=C(\CCN1CCN(c2ccccc2)CC1)c1ccccc1
> 10,0.025,> 10,O/N=C(/CCN1CCN(c2ccccn2)CC1)c1ccccc1Cl
> 10,0.253,> 10,CCO/N=C(\CCN1CCN(c2ncccc2C)CC1)c1ccccc1
> 10,0.615,> 10,CCO/N=C(\CCN1CCN(c2ncccn2)CC1)c1ccccc1
> 10,0.082,> 10,CO/N=C(/CCN1CCN(c2ccccn2)CC1)c1ccc(Br)cc1
